Cdc25B block – inhibitors of human Cdc25B phosphatase; inhibition, %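 (compounds tested at 10 µM final in the well)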; recombinant Cdc25B, OMFP fluorescence Ex485/Em525; P30305; 65,000 tested, 0.1% active; AID 368; in the data active = inhibition above about 50%
Target sequence (P30305 whole entry, looked up): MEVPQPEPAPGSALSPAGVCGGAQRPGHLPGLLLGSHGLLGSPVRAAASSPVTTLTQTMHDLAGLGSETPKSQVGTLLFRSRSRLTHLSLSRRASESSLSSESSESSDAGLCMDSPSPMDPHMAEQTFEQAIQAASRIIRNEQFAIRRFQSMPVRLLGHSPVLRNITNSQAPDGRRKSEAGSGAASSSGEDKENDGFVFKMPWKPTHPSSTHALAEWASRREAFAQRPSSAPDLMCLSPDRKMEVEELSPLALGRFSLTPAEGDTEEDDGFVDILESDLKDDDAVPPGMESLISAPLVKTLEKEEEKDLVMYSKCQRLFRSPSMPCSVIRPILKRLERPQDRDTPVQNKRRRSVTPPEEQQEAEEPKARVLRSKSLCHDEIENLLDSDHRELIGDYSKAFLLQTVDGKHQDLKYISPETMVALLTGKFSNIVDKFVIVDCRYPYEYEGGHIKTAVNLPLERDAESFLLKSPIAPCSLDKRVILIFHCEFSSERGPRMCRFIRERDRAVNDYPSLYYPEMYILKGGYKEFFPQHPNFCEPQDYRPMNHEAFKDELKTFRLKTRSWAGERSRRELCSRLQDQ
HEK293 NFkB inh – inhibitors of the PMA/ionomycin-induced NF-kB reporter in HEK293 cells. 62,000 tested, 0.21% active. HEK-293 NF-kB luciferase reporter, luminescence. inhibition, % at 3 µM;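 active = inhibition above the mean of all tested compounds plus 3 SD, cut at about 40% in these data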;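 note: 0% = stimulated DMSO wells and 100% = 10 µM reference inhibitor 5653914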
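System: NF-kB luciferase reporter HEK-293 cells | Replication: Single test | Control set: DMSO vs reference inhibitor | Evaluation: % inhibition | Schedule: 1 h pretreatment, 16 h stimulation, 37 °C | Probe or stimulus: PMA with ionomycin | Compound dosing: One dose, 3 µM | Detection: Luciferase luminescence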
HER2 expr 66K – Her2 kinase expression inhibition; SKBR-3 HER2 protein level, AlphaScreen, 18-24 h; hits give low values; HER2 level % of control, % at 10 µM; 65,000 tested, 0.69% active; AID 645;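 active = HER2 level under 5% of the carrier-only control; inconclusive = no clear call, values can overlap the other calls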;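 note: 100% = DMSO carrier and 0% = 500 nM PU-H71 HSP90 inhibitor; lower value means stronger loss of Her2 protein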
MKP-1 inh – inhibitors of human MKP-1 phosphatase | P28562 | recombinant MKP-1, OMFP hydrolysis fluorescence | inhibition, %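 (compounds tested at a single concentration somewhere between 10 and 100 µM)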 | 65,000 tested, 0.15% active | AID 374;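 active = inhibition above about 50%, limit read from the data; inconclusive = inhibition over screen mean plus 3 SD, below that limit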;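 note: 0% = DMSO max control wells and 100% = wells with enzyme stopped by NaOH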
M1 antagonist – blocks the rat M1 muscarinic receptor response to acetylcholine | P08482 | CHO-M1 cells, Fluo-4 calcium, ACh EC80 antagonist mode; hits give low values | B-score at 10 µM | 64,000 tested, 3.4% active | AID 628;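 active = calcium fluorescence response, raw or row-and-column corrected B-score, differing from the plate sample mean either way at a set confidence level, mostly lower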
M1 ag – activates the M1 muscarinic receptor; AID 626; CHO-M1 cells, Fluo-4 calcium fluorescence, agonist mode; hits give high values; B-score at 10 µM; 64,000 tested, 3% active;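 active = fluorescence rise, raw or as B-score row- and column-corrected plate score, outside the 99.7% band of its plate's samples, either direction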
M1 ag confirm – confirmation of rat M1 muscarinic receptor agonists; shares compounds with M1 ag; CHO-M1 cells, Fluo-4 calcium fluorescence, agonist mode; actives lie on both sides; fluorescence change (max-min) at 10 µM; 1,700 tested, 19% active; AID 1488;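 active = fluorescence change differs from the solvent-only DMSO control mean at a set confidence level in both duplicate runs; inconclusive = differs from solvent-only control mean in just one of two runs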;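 note: an EC20 dose of acetylcholine follows compound addition during the same imaging run; raw fluorescence intensity difference in instrument units with no normalization to controls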
M4 ag counter – counter-screen for M1 agonists: activity at rat M4 receptor | fluorescence change (max-min) at 10 µM | CHO M4/Gqi5 cells, Fluo-4 calcium fluorescence, agonist mode; actives lie on both sides | 1,700 tested, 9% active | shares compounds with M1 ag;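 active = fluorescence change differing from the plate's solvent-only control wells at 99.7% confidence in both duplicates, whether higher or lower; inconclusive = differs from solvent controls in only one of two duplicates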
* = called active by the depositor; ? = inconclusive; · = no result shown. Compounds with a hit are over-represented: about 6.8% of the library has one in this group of screens.

SMILES	Cdc25B block	HEK293 NFkB inh	HER2 expr 66K	MKP-1 inh	M1 antagonist	M1 ag	M1 ag confirm	M4 ag counter
O=C(c1nc(-c2ccccc2)n(-c2ccccc2)n1)N1CCN(S(=O)(=O)c2ccccc2)CC1	-15	21	78	40	-3.8*	3.8*	-8	?
Cc1c(C(=O)OCC(=O)c2c(N)n(CC(C)C)c(=O)n(C)c2=O)oc2ccccc12	-3	6	94	41	·	·	·	·
CCOC(=O)c1sc2nc(N3CCOCC3)c3c(c2c1N)CCC3	0	11	112	-7	-0.4	2*	?	-44
COc1cc2nc(NCC3CCCO3)n3nc(-c4cccnc4)nc3c2cc1OC (configuration not stated)	-13	11	87	-12	-3.9*	2.9*	?	-39
COc1cc(C(=O)Nc2nnc(CC(=O)N3CCOCC3)s2)cc(OC)c1OC	-2	14	105	1	0.51	-0.11	·	·
COc1ccc(C2C3=C(CC(C)(C)CC3=O)Nc3c2c(=O)[nH]c(=O)n3Cc2ccccc2)cc1 (configuration not stated)	1	-3	81	26	0.24	2.7*	7.1	-35
Cc1oc(-c2ccccc2F)nc1CN1CCC(C(=O)NC2CCCCCCC2)CC1	-15	16	88	41	-1.1	-0.38	·	·
O=S(=O)(Nc1ccc(S(=O)(=O)N2CCCCC2)cc1)c1ccc(Br)s1	5	15	85	-9	-0.3	-1.8	·	·
O=c1c2c3c(sc2nc2sc(CN4CCOCC4)cn12)CCCC3	-6	5	82	4	-0.29	-3.3*	-18	?
CC(C)C(NC(=O)C1CCCCC1)C(=O)Nc1ccccn1 (configuration not stated)	-4	14	79	-5	0.099	-0.76	·	·
COc1ccc(-c2cc3nc4n(c(=O)c3s2)CCOC4)cc1	-29	·	99	-8	-0.36	-0.76	·	·
CCOC(=O)N1CCN(C(=O)Cn2ncn3nc(-c4cccs4)cc3c2=O)CC1	13	4	69	-5	0.0013	0.59	·	·
COC(=O)CCC(=O)Nc1ccc(NC(C)=O)cc1	-10	4	117	-9	-1.9	5.5*	-8.9	-31
Cc1ccccc1OCc1nc(-c2ccccc2)no1	-11	-19	62	-19	-0.71	-2.4*	-9.1	-54
COc1ccc2nc(N3CCC(O)CC3)c(C#N)cc2c1	1	-4	112	-13	-0.29	55*	198*	166*
Cc1ccc(-c2nnc3c4ccccc4c(C)nn23)cc1S(=O)(=O)N1CCN(CCO)CC1	-5	14	131	?	-1.6	4.2*	-0.23	-20
Cc1c(Cc2ccccc2)sc(N)c1C(N)=O	-3	6	79	12	-0.074	8.8*	0.13	-26
O=C(C1CCCN(S(=O)(=O)c2cccc3cccnc23)C1)N1CCc2ccccc21 (configuration not stated)	5	21	·	7	-0.14	3.1*	?	-49
COc1ccc2c(c1OC)C(=O)N1c3ccccc3C(=O)N(c3ccccc3)C21 (configuration not stated)	-3	·	64	-33	-1.3	13*	?	-37
COc1cccc(C2c3c(oc4ccc(Cl)cc4c3=O)C(=O)N2c2cc(C)on2)c1OC (configuration not stated)	-13	28	98	9	-0.37	-0.62	·	·
COc1ccc2c(c1)[nH]c1c(=O)n(CCN3CCCC3)cnc12	1	6	81	-35	0.14	2.2*	?	-44
CCOc1cc2oc(=O)c3c(c2cc1Cl)CCC3	1	10	134	9	0.046	0.7	·	·
CCCCn1c(NC(=O)c2ccccc2Cl)c(C#N)c2nc3ccccc3nc21	25	11	57	30	-1.6	20*	59*	46
CCN(CC)S(=O)(=O)c1cccc(-c2nnc(SCCOc3ccccc3C)o2)c1	-17	14	98	11	-1.2	5.6*	18	?
CCc1ccc(C2C3=C(CC(C)(C)CC3=O)Nc3c2c(=O)[nH]c2nc(C)nn32)cc1 (configuration not stated)	-20	10	94	-2	-0.53	-1.1	·	·
SMILES	Cdc25B block	HEK293 NFkB inh	HER2 expr 66K	MKP-1 inh	M1 antagonist	M1 ag	M1 ag confirm	M4 ag counter
CC(C)C(OC(=O)c1ccco1)C(=O)NC1CCCCC1 (configuration not stated)	4	-1	90	0	0.25	2.2*	-17	-45
COc1cc(NCCCC(C)N)c2ncccc2c1 (configuration not stated)	10	8	66	-7	-0.085	-0.038	·	·
O=S(=O)(NCCCCCNS(=O)(=O)c1ccccc1)c1ccccc1	3	19	57	-2	-1.3	-1.7*	16	-6.8
CC(C)c1nnc(N2C(=O)c3oc4ccccc4c(=O)c3C2c2ccco2)s1 (configuration not stated)	10	17	76	30	-0.53	-0.21	·	·
CCOc1ccc(CC(=O)NCc2cn3c(C)csc3n2)cc1	-42	2	109	9	0.34	3.4*	?	?
O=C1c2oc3ccccc3c(=O)c2C(c2ccc(Cl)cc2)N1c1ncccn1 (configuration not stated)	-2	4	102	-17	0.031	-0.03	·	·
O=C(CCC1CC(=O)Nc2ccccc21)NCc1cccnc1 (configuration not stated)	-4	3	94	7	0.46	0.35	·	·
Cc1cc(NC(=O)CCC(=O)N(CCC(C)C)C(C(=O)NC2CCCC2)c2cccnc2)no1 (configuration not stated)	-22	20	85	5	-0.82	0.3	·	·
Cc1nn(Cc2ccccc2Cl)c(C)c1NC(=O)c1noc2c1CCCCC2	-3	10	94	6	0.015	-0.84	·	·
COc1ccc(CNc2nc3c(c(C(F)(F)F)n2)CCCCC3)cc1	-10	17	91	15	0.12	-0.25	·	·
COc1ccc(CCNc2nc(C)nc3c2oc2ccccc23)cc1OC	·	21	·	·	-2.3*	18*	-0.11	?
Cc1cccc(N2CCN(C(=O)CCn3c(=S)[nH]c4cc5c(cc4c3=O)OCO5)CC2C)c1 (configuration not stated)	-4	12	85	36	-0.17	2.5*	-6.2	-24
O=C(O)c1ccccc1C1=Nc2ccc(O)cc2Oc2cc(O)ccc21	-8	5	-53*	18	0.38	32*	418*	403*
CC(c1ccccc1)C(CC(=O)O)C(=O)NC1CCCCC1 (configuration not stated)	-5	2	95	3	0.078	-0.47	·	·
CCOc1cc(S(=O)(=O)NCC2OCCc3ccccc32)c(OCC)cc1-n1cnnn1 (configuration not stated)	5	20	94	29	0.6	0.046	·	·
Cc1ccc(-c2nn(-c3ccccc3)cc2/C=C(\C#N)c2cccc(C#N)c2)o1	-8	15	73	0	0.022	-1.5	·	·
Cc1nn(-c2ccc(C(=O)Nc3nnc(C4CC4)s3)cc2)c(C)c1Cl	1	0	95	13	1.1	-0.2	·	·
Cc1c(O)c(CN2CCCC(C)C2)cc2c3c(c(=O)oc12)CCC3 (configuration not stated)	-5	·	123	-18	0.4	-0.54	·	·

Assay outcomes from PubChem BioAssay.
